# Results from different studies.
# Each line is one published result; the experiments were not run side by side.
# Target: Serine/threonine-protein kinase DCLK2 (DCLK2, Homo sapiens, UniProt Q8N568)
# Sequence (Q8N568 1-766, as in one of the studies): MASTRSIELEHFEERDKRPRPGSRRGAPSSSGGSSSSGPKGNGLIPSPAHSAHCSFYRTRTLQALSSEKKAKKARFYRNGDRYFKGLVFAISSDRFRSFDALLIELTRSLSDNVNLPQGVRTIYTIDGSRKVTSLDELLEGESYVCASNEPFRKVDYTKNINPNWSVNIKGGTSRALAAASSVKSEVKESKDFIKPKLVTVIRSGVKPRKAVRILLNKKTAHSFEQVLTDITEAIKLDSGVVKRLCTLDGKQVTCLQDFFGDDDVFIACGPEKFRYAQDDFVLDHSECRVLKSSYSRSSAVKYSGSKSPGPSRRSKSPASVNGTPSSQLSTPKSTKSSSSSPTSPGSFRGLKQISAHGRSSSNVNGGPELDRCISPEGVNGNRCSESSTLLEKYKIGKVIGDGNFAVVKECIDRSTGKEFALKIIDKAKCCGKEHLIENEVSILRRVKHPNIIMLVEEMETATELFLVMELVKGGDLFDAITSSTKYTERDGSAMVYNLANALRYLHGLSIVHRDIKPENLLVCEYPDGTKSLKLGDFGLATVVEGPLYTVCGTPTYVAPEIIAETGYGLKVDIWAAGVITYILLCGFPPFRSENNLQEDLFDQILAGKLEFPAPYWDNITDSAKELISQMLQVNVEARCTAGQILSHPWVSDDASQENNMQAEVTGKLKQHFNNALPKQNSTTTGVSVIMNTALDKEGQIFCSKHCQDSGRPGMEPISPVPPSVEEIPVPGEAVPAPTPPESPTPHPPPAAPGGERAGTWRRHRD
Compound,test,setting,endpoint,value
Cc1noc([C@H]2C[C@@H](c3ccc(C(F)(F)F)cc3)CN(C(=O)N3CCS(=O)(=O)C3)C2)n1,"cell-free assay, competition with immobilised ligand",1 µM,remaining binding,100%
CNC(=O)c1cc(Oc2ccc(NC(=O)Nc3ccc(Cl)c(C(F)(F)F)c3)cc2)ccn1,cell-free assay,0.5 µM,remaining signal,102%
CC(C)(O)[C@H]1CC[C@H](Nc2ccc3ncc(-c4cccc(C(F)(F)F)c4)n3n2)CC1,"enzyme activity, inhibitor",1 µM,remaining activity,95.3%
CO[C@H]1CC[C@H](CNc2ccc(S(=O)(=O)NC(=O)c3ccc(N4CCN(CC5=C(c6ccc(Cl)cc6)CC(C)(C)CC5)CC4)cc3Oc3cnc4[nH]ccc4c3)cc2[N+](=O)[O-])CC1,"cell-free assay, competition with immobilised ligand",1 µM,remaining binding,100%
Cn1cncc1C1=CN(c2ncnc3[nH]cnc23)CCS1,"enzyme activity, inhibitor, radiometric",2 µM,inhibition,14.2%
Cn1nc(C(=O)NCc2ccc(C(=O)O)cc2)cc1-c1ccc2[nH]ccc2c1,"cell-free assay, competition with immobilised ligand",0.1 µM,remaining binding,92%
CC(C)(C)c1nc2c(s1)c1nc(N)ncc1c1ccc(NS(=O)(=O)c3c(F)cccc3F)c(F)c12,"enzyme activity, inhibitor, radiometric",1 µM,remaining activity,90%
CCN(CC)CCNC(=O)c1c(C)[nH]c(/C=C2\C(=O)Nc3ccc(F)cc32)c1C,"enzyme activity, inhibitor",0.3 µM,inhibition,-2%
COc1ccc2c(c1)O[C@H](c1ccc(OC)c(OC)c1)C[C@@H]2NC(=O)C1(c2ccc3c(c2)OC(F)(F)O3)CC1,"cell-free assay, competition with immobilised ligand",1 µM,remaining binding,98%
CCCS(=O)(=O)Nc1ccc(F)c(C(=O)c2c[nH]c3ncc(-c4ccc(Cl)cc4)cc23)c1F,"enzyme activity, inhibitor",1 µM,inhibition,< 10%
CNC(=O)Nc1ccc2c(c1)CC[C@@]21OC(=O)N(CC(=O)N(Cc2ccc(F)cc2)[C@@H](C)C(F)(F)F)C1=O,"cell-free assay, competition with immobilised ligand",1 µM,remaining binding,70%
CCCOc1ccc(OC)c(F)c1C(=O)c1ccc(C(=O)N[C@@H]2CNC[C@H]2NC(=O)c2ccc3[nH]ncc3c2)cc1,"enzyme activity, inhibitor",10 µM,remaining activity,33%
Cc1ccc(NC(=O)c2ccc(CN3CCN(C)CC3)cc2)cc1Nc1nc(-c2cccnc2)cs1,cell-free assay,0.5 µM,remaining signal,102%
CC/C(=N\NC(=O)NCc1cccc(O)c1)c1ccc(O)c(C)c1O,"enzyme activity, inhibitor",0.1 µM,inhibition,-8.9%
Cc1ccc(NC(=O)c2ccc(C)c(C(F)(F)F)c2)cc1C#Cc1nn(C2CCC(O)CC2)c2ncnc(N)c12 (stereo not shown),cell-free assay,10 µM,remaining signal,102%
CCN(CC)c1ccc(C2=NNC(=O)CC2C)cc1[N+](=O)[O-] (stereo not shown),"enzyme activity, inhibitor",10 µM,remaining activity,102%
O=C(Nc1cnn(-c2csc(C(=O)NC3COC3)c2)c1)Nc1ccccc1Cl,"enzyme activity, inhibitor",5 µM,remaining activity,99.9%
COc1cc2c(N3CCN(C(=O)Nc4ccc(OC(C)C)cc4)CC3)ncnc2cc1OCCCN1CCCCC1,cell-free assay,0.5 µM,remaining signal,103%
Cc1nccc(COC(=O)N2C[C@@H]3[C@@H](CNC(=O)c4ccc5[nH]nnc5c4)[C@@H]3C2)n1,"cell-free assay, competition with immobilised ligand",1 µM,remaining binding,100%
COc1cc2ncnc(Nc3ccc(Oc4ccccc4)c(C)c3C)c2cc1OC,"enzyme activity, inhibitor",1 µM,inhibition,3%
Cc1ccc(Nc2nccc(N(C)c3ccc4c(C)n(C)nc4c3)n2)cc1S(N)(=O)=O,"enzyme activity, inhibitor",0.3 µM,inhibition,-2%
CS(=O)(=O)NCC[C@H](NC(=O)c1cncc2c1cnn2-c1ccc(F)cc1)c1ccnc(S(C)(=O)=O)c1,"cell-free assay, competition with immobilised ligand",1 µM,remaining binding,100%
